In paper PMC6858491 (ACS chemical biology, 2019):

Test system: Jurkat cells
Test: Apoptotic protection assay
Format: cell-based
Conditions: 20 µM inhibitor for 3 h before 10 ng/mL MegaFasL, CellTiter-Glo
Summary of the method: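 Jurkat A3 cells were grown near confluence (10% FBS, pen/strep/glutamine, 37 °C, 5% CO2), resuspended in fresh medium, and plated at 10,000 cells/well. They were then given test compound (20 µM, or a concentration series with 30 min pretreatment) or DMSO vehicle, for set times before or after 10 ng/mL MegaFasL. Viability was read by CellTiter-Glo 3 h after induction.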

## Z-D^ME^MVD^M-FMK [0^M]
  protection from extrinsic apoptosis (cellular viability): able to preserve cellular viability
